Experimental data from ChEMBL document CHEMBL1123350, “Synthesis and beta-adrenergic receptor blocking potency of 1-(substituted amino)-3-(4-indolyloxy)propan-2-ols” (J Med Chem, 1986).

system: not listed separately; assay: Distribution coefficient value of the compound; format: physicochemical; conditions: octanol/water
How it was run: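 Shake-flask partition between 0.1 M potassium phosphate pH 7.4 and 1-octanol, each phase presaturated with the other. Compound at 0.1–1.0 mg/mL in buffer, shaken 30 min, left 10 min, spun 600g 10 min at room temperature. Aqueous-phase absorbance read before and after partition at a per-compound wavelength. D = (Aorig−Aextr)/(Aextr·f), with f the octanol:buffer volume ratio. Run twice.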

| Compound | logD |
| --- | --- |
| Nc1ccc(CCNCC(O)COc2cccc3[nH]ccc23)cc1 (stereo not given) | 0.3 |
| OC(CNCCc1ccccc1)COc1cccc2[nH]ccc12 (stereo not given) | 1.7 |
| OC(CNCCc1ccc(Cl)c(Cl)c1)COc1cccc2[nH]ccc12 (stereo not given) | 2.5 |
| OC(CNCCc1ccc(F)cc1)COc1cccc2[nH]ccc12 (stereo not given) | 2 |
| CC(C)(CO)NCC(O)COc1cccc2[nH]ccc12 (stereo not given) | -0.6 |
| O=[N+]([O-])c1ccc(CCNCC(O)COc2cccc3[nH]ccc23)cc1 (stereo not given) | 1.5 |
| OC(CNCc1ccc(F)cc1)COc1cccc2[nH]ccc12 (stereo not given) | 1.9 |
| OC(CNCc1ccccc1F)COc1cccc2[nH]ccc12 (stereo not given) | 2 |
| COc1ccc(CCNCC(O)COc2cccc3[nH]ccc23)cc1OC (stereo not given) | 1.1 |
| CC(C)NCC(O)COc1cccc2[nH]ccc12 (stereo not given) [PINDOLOL] | -0.3 |

species on record: Rattus norvegicus; assay: Hill coefficient value assayed against rat beta adrenergic receptor; conditions: not given
How it was run: (§1)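 Male Sprague–Dawley rat cortex or cerebellum membranes, washed in HEPES–EDTA pH 7.5 and resuspended in NaCl–Tris–MgCl2 pH 7.5. Bound ligand collected by filtration and gamma-counted; isoproterenol 25 μM defines nonspecific binding. IC50 and Hill n by nonlinear regression; Ki by Cheng–Prusoff for the eutomer. Run at least twice.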

| Compound | Hill coefficient |
| --- | --- |
| Nc1ccc(CCNCC(O)COc2cccc3[nH]ccc23)cc1 (stereo not given) | > 0.9 |
| OC(CNCCc1ccccc1)COc1cccc2[nH]ccc12 (stereo not given) | > 0.9 |
| OC(CNCCc1ccc(Cl)c(Cl)c1)COc1cccc2[nH]ccc12 (stereo not given) | > 0.9 |
| OC(CNCCc1ccc(F)cc1)COc1cccc2[nH]ccc12 (stereo not given) | > 0.9 |
| CC(C)(CO)NCC(O)COc1cccc2[nH]ccc12 (stereo not given) | > 0.9 |
| O=[N+]([O-])c1ccc(CCNCC(O)COc2cccc3[nH]ccc23)cc1 (stereo not given) | > 0.9 |
| OC(CNCc1ccc(F)cc1)COc1cccc2[nH]ccc12 (stereo not given) | > 0.9 |
| OC(CNCc1ccccc1F)COc1cccc2[nH]ccc12 (stereo not given) | > 0.9 |
| COc1ccc(CCNCC(O)COc2cccc3[nH]ccc23)cc1OC (stereo not given) | > 0.9 |
| CC(C)NCC(O)COc1cccc2[nH]ccc12 (stereo not given) [PINDOLOL] | > 0.9 |

target: not listed separately; assay: In vitro for binding affinity against beta adrenergic receptor in rat cerebellum; format: tissue-based; conditions: not given; how it was run: as §1

| Compound | Ki [nM] |
| --- | --- |
| Nc1ccc(CCNCC(O)COc2cccc3[nH]ccc23)cc1 (stereo not given) | 22 |
| OC(CNCCc1ccccc1)COc1cccc2[nH]ccc12 (stereo not given) | 4 |
| OC(CNCCc1ccc(Cl)c(Cl)c1)COc1cccc2[nH]ccc12 (stereo not given) | 11 |
| OC(CNCCc1ccc(F)cc1)COc1cccc2[nH]ccc12 (stereo not given) | 4 |
| CC(C)(CO)NCC(O)COc1cccc2[nH]ccc12 (stereo not given) | 2 |
| O=[N+]([O-])c1ccc(CCNCC(O)COc2cccc3[nH]ccc23)cc1 (stereo not given) | 8 |
| OC(CNCc1ccc(F)cc1)COc1cccc2[nH]ccc12 (stereo not given) | 80 |
| OC(CNCc1ccccc1F)COc1cccc2[nH]ccc12 (stereo not given) | 45 |
| COc1ccc(CCNCC(O)COc2cccc3[nH]ccc23)cc1OC (stereo not given) | 7 |
| CC(C)NCC(O)COc1cccc2[nH]ccc12 (stereo not given) [PINDOLOL] | 1 |

target: not listed separately; assay: In vitro for binding affinity against beta adrenergic receptor in rat cortex; conditions: not given; how it was run: as §1

| Compound | Ki [nM] |
| --- | --- |
| Nc1ccc(CCNCC(O)COc2cccc3[nH]ccc23)cc1 (stereo not given) | 25 |
| OC(CNCCc1ccccc1)COc1cccc2[nH]ccc12 (stereo not given) | 5 |
| OC(CNCCc1ccc(Cl)c(Cl)c1)COc1cccc2[nH]ccc12 (stereo not given) | 6 |
| OC(CNCCc1ccc(F)cc1)COc1cccc2[nH]ccc12 (stereo not given) | 5 |
| CC(C)(CO)NCC(O)COc1cccc2[nH]ccc12 (stereo not given) | 2 |
| O=[N+]([O-])c1ccc(CCNCC(O)COc2cccc3[nH]ccc23)cc1 (stereo not given) | 5 |
| OC(CNCc1ccc(F)cc1)COc1cccc2[nH]ccc12 (stereo not given) | 125 |
| OC(CNCc1ccccc1F)COc1cccc2[nH]ccc12 (stereo not given) | 60 |
| COc1ccc(CCNCC(O)COc2cccc3[nH]ccc23)cc1OC (stereo not given) | 3 |
| CC(C)NCC(O)COc1cccc2[nH]ccc12 (stereo not given) [PINDOLOL] | 1 |
